{"source": "paper PMC6105387", "about": "(Journal of clinical pharmacology, 2018)", "key": {"[1]": {"test": "Population pharmacokinetic model", "assay_type": "in vivo, human", "method_in_brief": "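Whole blood sampled 0–12 h post-dose and assayed by chemiluminescent microparticle immunoassay. Compartment models with first-order absorption; between-subject variability exponential, log-normal; categorical covariates as fractional change. Precision from 1000 bootstrap replicates (median, 95% percentile).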"}, "[2]": {"details": "metabolites excreted through the biliary route; cited from earlier work"}}, "data": [{"smiles": "C=CC[C@@H]1/C=C(\\C)C[C@H](C)C[C@H](OC)[C@H]2O[C@@](O)(C(=O)C(=O)N3CCCC[C@H]3C(=O)O[C@H](/C(C)=C/[C@@H]3CC[C@@H](O)[C@H](OC)C3)[C@H](C)[C@@H](O)CC1=O)[C@H](C)C[C@@H]2OC", "note": "[tacrolimus, Tacrolimus]", "values": [{"measurement": "magnitude of BSV on CL/F", "setting": "[1]; after inclusion of covariates", "result": 37, "unit": "%"}, {"measurement": "magnitude of BSV on V/F", "setting": "[1]; after inclusion of covariates", "result": 76.7, "unit": "%"}, {"measurement": "Individual base model estimated apparent clearance CL/F, mean", "setting": "[1]; extensive metabolizers (CEMCYP3A5)", "result": 45.0, "unit": "L/h"}, {"measurement": "Individual base model estimated apparent clearance CL/F, mean", "setting": "[1]; intermediate metabolizers (CIMCYP3A5)", "result": 29.5, "unit": "L/h"}, {"measurement": "Individual base model estimated apparent clearance CL/F, mean", "setting": "[1]; poor metabolizers (CPMCYP3A5)", "result": 19.8, "unit": "L/h"}, {"measurement": "magnitude of BSV on CL/F", "setting": "[1]; before inclusion of covariates", "result": 46.6, "unit": "%"}, {"measurement": "magnitude of BSV on V/F", "setting": "[1]; before inclusion of covariates", "result": 83.2, "unit": "%"}, {"measurement": "increase in CL/F compared to cPMCYP3A5", "setting": "[1]; cEMCYP3A5", "result": "~2", "unit": "fold"}, {"measurement": "Typical value of CL/F", "setting": "[1]; cEMCYP3A5, final model", "result": 44.3, "unit": "L.hr^1"}, {"measurement": "increase in CL/F compared to cPMCYP3A5", "setting": "[1]; cIMCYP3A5", "result": "~1.5", "unit": "fold"}, {"measurement": "Typical value of CL/F", "setting": "[1]; cIMCYP3A5, final model", "result": 28.6, "unit": "L.hr^1"}, {"measurement": "Typical value of CL/F", "setting": "[1]; cPMCYP3A5, final model", "result": 19.7, "unit": "L.hr^1"}, {"measurement": "BSV CL/F - η1, between-subject variability, estimate", "setting": "[1]; final model", "result": 37.0, "unit": "CV%"}, {"measurement": "BSV CLp/F - η3, between-subject variability, estimate", "setting": "[1]; final model", "result": 48.6, "unit": "CV%"}, {"measurement": "BSV V/F - η2, between-subject variability, estimate", "setting": "[1]; final model", "result": 76.7, "unit": "CV%"}, {"measurement": "BSV ka - η4, between-subject variability, estimate", "setting": "[1]; final model", "result": 69.4, "unit": "CV%"}, {"measurement": "Lag time - θlag, estimate", "setting": "[1]; final model", "result": 0.828, "unit": "h"}, {"measurement": "Residual variability, proportional error - ε1, estimate", "setting": "[1]; final model", "result": 9.00}, {"measurement": "ka - θka, absorption rate, estimate", "setting": "[1]; final model", "result": 4.21, "unit": "h⁻¹"}, {"measurement": "Vd/F", "setting": "[1]; human, whole blood, oral", "result": 234, "unit": "L"}, {"measurement": "clearance", "setting": "[1]; human, whole blood, oral, 2.5 mg", "result": 328, "unit": "mL/min"}, {"measurement": "clearance", "setting": "[1]; human, whole blood, oral, 3.9 mg", "result": 477, "unit": "mL/min"}, {"measurement": "clearance", "setting": "[1]; human, whole blood, oral, 5.7 mg", "result": 738, "unit": "mL/min"}, {"measurement": "BSV V/F - η2, bootstrap median", "setting": "[1]; nonparametric bootstrap n=1000", "result": 76.0, "unit": "CV%"}, {"measurement": "BSV ka - η4, bootstrap median", "setting": "[1]; nonparametric bootstrap n=1000", "result": 68.6, "unit": "CV%"}, {"measurement": "Lag time - θlag, bootstrap median", "setting": "[1]; nonparametric bootstrap n=1000", "result": 0.830, "unit": "h"}, {"measurement": "Residual variability, proportional error - ε1, bootstrap median", "setting": "[1]; nonparametric bootstrap n=1000", "result": 8.90}, {"measurement": "V/F - θV/F, bootstrap median", "setting": "[1]; nonparametric bootstrap n=1000", "result": 231, "unit": "L"}, {"measurement": "Vp/F - θVp/F, bootstrap median", "setting": "[1]; nonparametric bootstrap n=1000", "result": 404, "unit": "L"}, {"measurement": "ka - θka, bootstrap median", "setting": "[1]; nonparametric bootstrap n=1000", "result": 4.14, "unit": "h⁻¹"}, {"measurement": "CL/F - θCL/F, bootstrap median", "setting": "[1]; nonparametric bootstrap n=1000, poor metabolizers", "result": 19.6, "unit": "L/h"}, {"measurement": "parent drug remaining unchanged", "setting": "[2]", "result": "less than 1%"}]}]}
